Experimental data gathered from unrelated publications.
Protocols differ between the studies behind these lines.
Target: Dual serine/threonine and tyrosine protein kinase (DSTYK, Homo sapiens, UniProt Q6XUX3)
Residues used in one study (Q6XUX3 1-929): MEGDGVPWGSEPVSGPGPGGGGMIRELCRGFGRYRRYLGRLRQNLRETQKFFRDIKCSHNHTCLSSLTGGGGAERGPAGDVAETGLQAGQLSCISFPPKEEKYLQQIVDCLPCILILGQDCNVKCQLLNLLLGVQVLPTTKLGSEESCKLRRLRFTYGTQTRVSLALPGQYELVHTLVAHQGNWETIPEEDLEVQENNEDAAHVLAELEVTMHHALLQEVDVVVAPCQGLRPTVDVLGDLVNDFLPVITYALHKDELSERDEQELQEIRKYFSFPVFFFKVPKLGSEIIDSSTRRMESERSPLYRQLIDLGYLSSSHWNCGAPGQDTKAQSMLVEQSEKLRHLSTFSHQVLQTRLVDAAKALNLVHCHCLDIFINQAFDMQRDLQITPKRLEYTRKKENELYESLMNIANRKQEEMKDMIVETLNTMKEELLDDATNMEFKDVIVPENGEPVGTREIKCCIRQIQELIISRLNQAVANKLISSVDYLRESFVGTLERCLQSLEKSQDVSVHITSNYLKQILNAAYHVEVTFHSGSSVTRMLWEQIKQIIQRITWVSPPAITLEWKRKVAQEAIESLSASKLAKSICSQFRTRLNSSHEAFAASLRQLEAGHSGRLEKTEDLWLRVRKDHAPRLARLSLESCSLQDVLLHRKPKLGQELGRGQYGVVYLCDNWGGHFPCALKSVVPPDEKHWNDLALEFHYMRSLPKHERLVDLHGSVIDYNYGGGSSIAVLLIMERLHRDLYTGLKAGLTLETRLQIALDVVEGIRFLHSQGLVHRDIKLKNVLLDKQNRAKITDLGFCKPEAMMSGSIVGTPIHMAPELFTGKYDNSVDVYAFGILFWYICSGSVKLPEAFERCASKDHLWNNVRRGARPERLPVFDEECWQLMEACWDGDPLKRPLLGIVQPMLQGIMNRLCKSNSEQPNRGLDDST

| SMILES | effect on | technique | tested at | remaining binding [%] |
| --- | --- | --- | --- | --- |
| CN1CCN(c2cnc3c(C4CCN(C(=O)c5ccc(OC(F)(F)F)cc5N)CC4)ncnc3c2)CC1 | cell-free assay | competition with immobilised ligand | 1 µM | 100 |
| Nc1ncc2c(n1)-c1c([nH]c3ccc(C#CC4CC4)cc13)CCCC2 | binding | competition with immobilised ligand | 1 µM | 19 |
| O=C(N1CCS(=O)(=O)CC1)N1C[C@H](c2ccc(OC(F)(F)F)cc2)C[C@H](c2nc(C3CC3)no2)C1 | cell-free assay | competition with immobilised ligand | 1 µM | 100 |
| CNC(=O)[C@@H]1CC[C@@H](n2c(-c3ccc4cnccc4c3)nc3ccc(C(=O)NCc4cccc(C(N)=O)c4)cc32)C1 | binding | competition with immobilised ligand | 1 µM | 100 |
| CN(C)c1nccc(-c2cnc3ncccn23)n1 | binding |  | 1 µM | 78 |
| CCN1CCN(Cc2ccc(C(=O)Nc3ccc(C)c(Oc4ccc5c(c4)CC(=O)N5)c3)cc2C(F)(F)F)CC1 | binding | competition with immobilised ligand | 1 µM | 100 |
| N[C@@H]1CCN(c2nccc(-c3cnn4ncccc34)n2)C1 | binding |  | 1 µM | 100 |
| FC(F)(F)Oc1cccc(-c2cnc3ccc(-c4ccncc4)nn23)c1 | binding | competition with immobilised ligand | 5 µM | 49 |
| Cc1cnc(Nc2ccc(C(=O)N3CCC(N4CCCC4)CC3)cc2)nc1-c1cc2ccccc2s1 | binding | competition with immobilised ligand | 1 µM | 22 |
| CC1CCCN1c1nccc(-c2cnn3ncccc23)n1 (stereo not shown) | binding |  | 1 µM | 100 |
| NS(=O)(=O)c1cc(NC(=O)Cc2ccccc2)ccc1Oc1cccc(Cl)c1 | cell-free assay | competition with immobilised ligand | 1 µM | 83 |
| CN(c1nccc(-c2cnn3ncccc23)n1)C1CC1 | binding |  | 1 µM | 98 |
| C[C@@H]1CN(c2cc(-c3n[nH]c4ccc(OC5(C)CC5)cc34)ncn2)C[C@H](C)O1 | cell-free assay | competition with immobilised ligand | 0.1 µM | 77 |
| O=C(Nc1c[nH]nc1C(=O)NC1CCNCC1)c1cc(F)cc(F)c1 | binding | competition with immobilised ligand | 1 µM | 87 |
| O=C(c1ccc(Nc2nccc(-c3cc4ccccc4s3)n2)cc1)N1CCC(N2CCCC2)CC1 | binding | competition with immobilised ligand | 1 µM | 37 |
| CCc1ccccc1C(=O)Nc1n[nH]c2c(C)c(F)c(C3C(C#N)=C(C)N(C)C(C)=C3C#N)cc12 | cell-free assay | competition with immobilised ligand | 1 µM | 95 |
| c1cnn2ncc(-c3ccnc(N4CCC45COC5)n3)c2c1 | binding |  | 1 µM | 79 |
| CNC(=O)c1ccc(Nc2ncc(C(F)(F)F)c(NCc3nccnc3N(C)S(C)(=O)=O)n2)cc1 | cell-free assay | competition with immobilised ligand | 0.1 µM | 87 |
| COc1cnc(Nc2cccc(S(N)(=O)=O)c2)nc1N1CCN(c2ccccc2)C(=O)C1 | binding | competition with immobilised ligand | 1 µM | 89 |
| CO[C@@H](C)c1c(Nc2ccc([C@@H](N(C)C(=O)C3CCS(=O)(=O)CC3)C(F)(F)F)cc2)cnc2cc(Cl)nn12 | cell-free assay | competition with immobilised ligand | 1 µM | 100 |
| O=C(c1ccc(Nc2ncc(Cl)c(-c3ccc(Cl)s3)n2)cc1)N1CCC(N2CCCC2)CC1 | binding | competition with immobilised ligand | 1 µM | 14 |
| C[C@H]1CCN(c2nccc(-c3cnn4ncccc34)n2)C1 | binding |  | 1 µM | 94 |
